Each block holds one molecule with its values, some of them ahead of it. The source made the active and inactive calls. No cut-off for these calls is given here.
Assays:
[1] = Induction of peroxynitrite anion generation assessed as peroxynitrite anion level in presence of riboflavin by DHR-123 indicator based spectrofluorometric method; assay type: functional
Method in brief: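 Peroxynitrite was generated by the S-nitrosothiol with riboflavin (250, 500, 1000 μM) illuminated by a standard lamp (0.6 Lumen, 310 K), followed over 2–24 h. It was detected by oxidation of dihydrorhodamine 123 to fluorescent rhodamine 123, with excitation at 485 nm and emission at 530 nm.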

[2] = Induction of peroxynitrite anion generation assessed as peroxynitrite anion level in presence of xanthine/xanthine oxidase by DHR-123 indicator based spectrofluorometric method; assay type: functional
Method in brief: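 Peroxynitrite was generated by the S-nitrosothiol with xanthine (400 μM) and xanthine oxidase (50 mU mL–1), the reaction being started by adding substrate or enzyme. It was quantified spectrofluorometrically by dihydrorhodamine 123 oxidation to rhodamine 123, with excitation at 485 nm and emission at 530 nm.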

Escherichia coli [3] = assay: Antimicrobial activity against Escherichia coli assessed as reduction in microbial growth measured up to 24 hrs in presence of riboflavin under day light exposure; assay type: functional, organism-based
Method in brief: (§1)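 E. coli was exposed to riboflavin (250, 500, 1000 μM) plus the S-nitrosothiol at 250, 500 or 1000 μM. Incubation was 24 h at 37 °C under a daylight LED (0.6 Lumen). Growth was read as OD at 570 nm at 0 h and 24 h. Controls were medium plus organism, antibiotic/antifungal mix, and riboflavin or RSNO alone. Triplicates on three occasions (n = 9), one-way ANOVA.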

Bacillus cereus = assay: Antimicrobial activity against Bacillus cereus assessed as microbial growth at 250 to 1000 uM measured up to 24 hrs in presence of xanthine/xanthine oxidase; assay type: functional
Method in brief: (§2)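 Xanthine (400 μM) and xanthine oxidase (50 mU mL–1) were combined with the S-nitrosothiol at 250, 500 and 1000 μM. Growth was read as optical density at 570 nm at 0 h and after 24 h at 37 °C. Controls were medium plus organism (negative) and penicillin/streptomycin/amphotericin B (positive). Runs were in triplicate on three occasions (n = 9), analysed by one-way ANOVA.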

Saccharomyces cerevisiae = assay: Antimicrobial activity against Saccharomyces cerevisiae assessed as microbial growth at 250 to 1000 uM measured up to 24 hrs in presence of xanthine/xanthine oxidase; assay type: functional; method in brief: as §2
Candida tropicalis = assay: Antimicrobial activity against Candida tropicalis assessed as reduction in microbial growth at 250 to 1000 uM measured up to 24 hrs in presence of xanthine/xanthine oxidase; assay type: functional, organism-based; method in brief: as §2
Steinernema feltiae [4] = assay: Nematocidal activity against Steinernema feltiae assessed as nematode viability at 250 to 1000 uM measured up to 24 hrs in presence of xanthine/xanthine oxidase; assay type: functional
Steinernema feltiae [5] = assay: Nematocidal activity against Steinernema feltiae assessed as nematode viability at 250 to 1000 uM measured up to 24 hrs in presence of xanthine oxidase; assay type: functional
Escherichia coli [6] = assay: Dark toxicity against Escherichia coli at 250 to 1000 uM in presence of riboflavin measured up to 24 hrs; assay type: organism-based; details: in vivo
Method in brief: (§3)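 E. coli was treated with the riboflavin (250, 500, 1000 μM) plus RSNO (250–1000 μM) system and incubated 24 h at 37 °C in the dark. Growth was read as OD at 570 nm at 0 and 24 h. Medium-only and antibiotic-mix controls were included, plus riboflavin and RSNO dilution controls. Triplicates on three occasions (n = 9).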

Escherichia coli [7] = assay: Dark toxicity against Escherichia coli at 250 to 1000 uM measured under dark condition up to 24 hrs; assay type: organism-based; details: in vivo; method in brief: as §3
Steinernema feltiae [8] = assay: Nematocidal activity against Steinernema feltiae at 250 to 1000 uM in presence of riboflavin measured under dark condition up to 24 hrs; assay type: functional, organism-based
Method in brief: (§4)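 S. feltiae nematodes were exposed to riboflavin (500 or 1000 μM) with the S-nitrosothiol, incubated 24 h at 37 °C without light. Controls were medium plus nematodes (negative), penicillin/streptomycin/amphotericin B (positive), and 1000 μM riboflavin or RSNO alone. Triplicates on three occasions (n = 9).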

Steinernema feltiae [9] = assay: Nematocidal activity against Steinernema feltiae at 250 to 1000 uM measured under dark condition up to 24 hrs; assay type: functional, organism-based; method in brief: as §4
Escherichia coli [10] = assay: Antimicrobial activity against Escherichia coli assessed as microbial growth at 250 to 1000 uM measured up to 24 hrs in presence of riboflavin under day light exposure relative to control; assay type: functional; method in brief: as §1

Activity [2]: 15.4 µM
Structure (SMILES): CC(=O)N[C@@H](C(=O)O)C(C)(C)SN=O
Activity [1]: 20.4 µM
Activity (Escherichia coli [3]): Dose-dependent effect
Activity (Bacillus cereus): Active
Activity (Saccharomyces cerevisiae): Active
Activity (Candida tropicalis): inactive
Activity (Steinernema feltiae [4]): <10%
Activity (Steinernema feltiae [5]): 50%

Activity [2]: 17.1 µM
Structure (SMILES): N[C@@H](CCC(=O)N[C@@H](CSN=O)C(=O)NCC(=O)O)C(=O)O [S-NITROSOGLUTATHIONE]
Activity [1]: 18.9 µM
Activity (Escherichia coli [6]): Non-Toxic
Activity (Escherichia coli [7]): Non-Toxic
Activity (Steinernema feltiae [8]): inactive
Activity (Steinernema feltiae [9]): inactive
Activity (Escherichia coli [10]): 20%
Activity (Escherichia coli [3]): Dose-dependent effect
Activity (Bacillus cereus): 6%
Activity (Saccharomyces cerevisiae): 9%
Activity (Candida tropicalis): inactive
Activity (Steinernema feltiae [4]): <10%
Activity (Steinernema feltiae [5]): 50%

Reference: ChEMBL document CHEMBL4368871, “Flush with a flash: natural three-component antimicrobial combinations based on S-nitrosothiols, controlled superoxide formation and "domino" reactions leading to peroxynitrite” (Medchemcomm, 2018)
